Assay outcomes from PubChem.
Hits are enriched below; roughly 11% of the tested compounds scored in any of these assays.
TNAP act DEA: human TNAP activation, intermediate phosphate acceptor; P05186; purified TNAP, CDP-star luminescence, 100 mM DEA, 30 min; active compounds read high; scale: 0 levamisole-inhibited, 1 vehicle-only enzyme; activation factor at 20 µM; 64,000 tested, under 10 active;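 active means activation factor of at least 2 at 20 µM, relative to controls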
M1 ag: activates the M1 muscarinic receptor. CHO-M1 cells, Fluo-4 calcium fluorescence, agonist mode; active compounds read high. B-score at 10 µM. hit rate 3% among 64,000;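 active means fluorescence rise, raw or as B-score row- and column-corrected plate score, outside the 99.7% band of its plate's samples, either direction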
S1P3 agonist: activates the human S1P3 receptor | S1P3 NFAT-BLA reporter cells, agonism, FRET ratio; relative to 1 µM S1P, basal subtracted | activation, % at 4.5 µM | hit rate 0.1% among 60,000;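 active means activation above the screen-wide mean plus 3 SD, cut at about 4.5% in these data, passing the limit was not always enough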
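Benchmarks: high control 1 µM S1P / System: stable CHO line with human S1P3, Gα16, NFAT-BLA reporter / Dosing: single compound concentration, 4.5 µM final / Timing: 4 h compound at 37 °C, 2 h substrate at RT / Measured by: FRET β-lactamase substrate fluorescence, excitation 405 nm, 460/535 nm emission ratio, background-subtracted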
M1 antag: antagonists of rat M1 muscarinic receptor. P08482. CHO-M1 cells, Fluo-4 calcium, ACh EC80 antagonist mode; active compounds read low. B-score at 10 µM. hit rate 3.4% among 64,000. AID 628;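 active means calcium fluorescence response, raw or row-and-column corrected B-score, differing from the plate sample mean either way at a set confidence level, mostly lower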
Target sequence (P08482 whole entry, looked up): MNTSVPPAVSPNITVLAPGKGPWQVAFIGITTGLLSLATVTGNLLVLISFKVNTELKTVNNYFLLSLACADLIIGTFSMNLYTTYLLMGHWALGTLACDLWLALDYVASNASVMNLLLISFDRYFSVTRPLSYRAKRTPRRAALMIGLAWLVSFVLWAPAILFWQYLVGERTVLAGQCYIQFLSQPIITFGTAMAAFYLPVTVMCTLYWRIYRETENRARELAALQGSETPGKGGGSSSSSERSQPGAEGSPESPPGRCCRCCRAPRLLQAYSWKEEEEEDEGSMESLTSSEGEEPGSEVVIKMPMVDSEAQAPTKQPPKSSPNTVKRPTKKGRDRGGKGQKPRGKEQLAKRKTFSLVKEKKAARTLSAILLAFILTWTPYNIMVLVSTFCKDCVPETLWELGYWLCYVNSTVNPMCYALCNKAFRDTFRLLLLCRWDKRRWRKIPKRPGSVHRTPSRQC
D1 allo mod: allosteric modulators of human D1 dopamine receptor; P21728; HEK293 D1, CRE-luciferase, dopamine EC30 potentiation; actives deviate in either direction; B-score at 10 µM; hit rate 5.9% among 58,000; AID 641;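 active means luminescence count or its row- and column-corrected plate score outside the 99.7% band of the plate's sample wells, on either side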
S1P1 ag-PAM: S1P1 (human) agonism or agonism potentiation. P21453. hit rate 0.57% among 56,000. activation, % at 9.5 µM. S1P1 CRE-bla cells, forskolin, beta-lactamase FRET, potentiator mode; S1P1 agonist co-added at EC20, 2 nM; 100% = saturating reference agonist, 0% = basal. AID 449;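 active means activation above a cutoff set at the mean activation of all tested compounds plus 3 SD, cut at about 54% in these data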;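 further: forskolin at 4 µM as EC80 and the EC20 agonist is SEW2871; 100% = SEW2871 at its EC100 plus forskolin at EC80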
D1 mod confirm: D1 receptor (human) allosteric modulation, confirmed | shares compounds with D1 allo mod | HEK293 D1 CRE-luciferase, dopamine EC30 potentiation; active compounds read high | luminescence at 10 µM | hit rate 88% among 2,200;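 active means luminescence in either of two replicates above the same-plate mean plus 3 SD of the low-dose dopamine control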
D1 no dopamine: secondary test of D1 modulators: activity without dopamine. hit rate 0.8% among 1,900. shares compounds with D1 allo mod. luminescence at 10 µM. HEK293 D1 CRE-luciferase, luminescence, no dopamine; active compounds read high; in the data active means luminescence above about 3900
Isoprot counter: counter-screen for D1 modulators: isoproterenol response in HEK293 cells; HEK293 D1 CRE-luciferase, isoproterenol EC30 counter-screen; active compounds read high; shares compounds with D1 allo mod; luminescence at 10 µM; hit rate 63% among 2,200;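 active means luminescence in either replicate above plate mean of wells with a partly effective reference agonist dose plus 3 SD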;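 further: isoproterenol raises cAMP through native beta-adrenoceptor Gs so signal bypasses D1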
* = called active by the depositor; . = no result given.

SMILES	TNAP act DEA	M1 ag	S1P3 agonist	M1 antag	D1 allo mod	S1P1 ag-PAM	D1 mod confirm	D1 no dopamine	Isoprot counter
O=C(C1CC1)N1CCN=C1SCc1cccc(C(F)(F)F)c1	1	0.053	0	0.36	0.6	6	.	.	.
COc1ccc(-n2nnnc2SCC(=O)Nc2cccc(C)n2)cc1OC	0.9	-0.058	0	0.35	3.1	-8	.	.	.
Nc1ncnc2oc(-c3ccco3)c(-c3ccco3)c12	1	-0.88	-1	0.067	10*	32	19128*	24288*	3744*
Cc1cc(NC(=O)CSc2nnc3c(C)cc4cc5c(cc4n23)OCO5)no1	0.8	-0.3	-1	-0.5	.	-4	.	.	.
CCOC(=O)c1c(NC(=O)CSc2nnnn2C)sc(C)c1-c1ccc(C)cc1	0.9	0.15	0	0.012	-0.77	-63	.	.	.
CCn1c(CSc2nnc(C)n2-c2ccccc2)nc2cc(S(=O)(=O)N(C)C)ccc21	0.9	0.67	1	0.5	1.8*	-10	5780	1620	2596
Fc1ccc(-c2nn3c(C4COc5ccccc5O4)nnc3s2)cc1 (stereo not given)	0.9	0.81	-1	0.29	3.8*	1	14388*	1980	3472*
CNc1nc(SC)nc(N2CCOCC2)n1	0.9	-0.3	0	1.4	11*	-24	17184*	2056	3676*
O=C(Cn1cnc2ccccc2c1=O)N1CCN(Cc2ccccc2)CC1	0.9	.	-1	.	0.53	-1	.	.	.
Cc1ccc(-c2cc(-c3ccc(C)o3)nc(N)c2C#N)cc1	0.9	-1.7	1	0.48	7.3*	-125	8668*	1764	2628
CC(C)(C)CC(=O)N1CCC(c2nc3c(nnn3Cc3c(F)cccc3Cl)c(=O)[nH]2)CC1	1	-0.11	0	0.36	0.099	-3	.	.	.
Cc1c(C(=O)OCC(=O)c2c(N)n(CC(C)C)c(=O)n(C)c2=O)oc2ccccc12	1	.	0	.	.	27	.	.	.
c1ccc2c(c1)OCC(c1nnc3sc(-c4cnccn4)nn13)O2 (stereo not given)	0.8	.	0	.	0.59	.	.	.	.
CC(C)n1c(SCC(N)=O)nc2c1c(=O)[nH]c(=O)n2C	1	0.5	-1	-0.33	-0.081	5	.	.	.
CCOC(=O)C(C)Sc1nc2c(c(=O)[nH]c(=O)n2C)n1C/C=C(/C)Cl (stereo not given)	0.9	-0.18	-1	0.12	9.3*	-3	12104*	1572	4240*
CC1CCN(c2nc3c(c(=O)[nH]c(=O)n3C)n2Cc2ccccc2Cl)CC1	1	1.3	2	-0.83	6.2*	-25	14268*	1744	4680*
C=CCNc1sc(C(=O)C(C)(C)C)c(N)c1C#N	0.9	-0.58	2	0.0065	9.3*	-40	21312*	1684	2876
COc1ccc(-c2noc(CN(C(=O)c3ccc(OC(C)=O)cc3)C(C)C)n2)cc1OC	1	-0.18	0	-0.46	3.9*	-47	7848*	1480	3484*
CCNc1nc(NC(C)(C)C)nc(N(C#N)CC)n1	0.9	-0.29	1	0.059	30*	-72	23548*	1472	6364*
Nc1nc2n(n1)C(c1ccccc1)CC(c1ccc(F)cc1)N2 (stereo not given)	1	0.039	0	-0.59	6*	1	11012*	1632	5680
CCN(C1CCCCC1)S(=O)(=O)c1ccc(S(=O)(=O)NCCc2ccncc2)cc1	1.1	0.85	1	0.43	-0.11	2	.	.	.
COC(=O)C1CCN(S(=O)(=O)c2c(C)n(C)c(=O)n(C)c2=O)CC1	0.9	1.5	0	0.98	1.4*	1	7080	1560	2500
COCCN(CC(=O)NCc1ccccc1)C(=O)CCC(=O)Nc1ccccn1	0.9	0.62	0	0.44	0.072	-5	.	.	.
COc1cc(Br)cc(-c2nc3c(c(=O)[nH]c(=O)n3Cc3ccccc3)n2C)c1O	0.9	-0.3	.	0.12	8.2*	.	26460*	1556	3668*
O=C1C(=O)N(Cc2cccnc2)C(c2ccccn2)/C1=C(/O)c1ccc(F)cc1 (stereo not given)	0.9	-0.33	-5	-0.0041	-0.052	7	.	.	.
SMILES	TNAP act DEA	M1 ag	S1P3 agonist	M1 antag	D1 allo mod	S1P1 ag-PAM	D1 mod confirm	D1 no dopamine	Isoprot counter
O=C1CC(c2ccc(F)c(Br)c2)C2=C(CCCC2=O)N1 (stereo not given)	0.9	-0.63	0	0.29	-0.38	-24	.	.	.
CCOC(=O)C1CCCN(CC(=O)NC2CC2)C1 (stereo not given)	0.9	-0.44	1	0.43	-1.6	-13	.	.	.
O=C(CCNc1cccc(Cl)c1)c1ccco1	0.9	-0.17	-1	-0.85	-1.2	.	.	.	.
CCNc1nc(SCc2ccccc2)nc(N2CCOCC2)n1	0.9	0.7	0	-0.55	23*	2	17404*	.	5532*
CC(C)CCSc1nnc(Cn2c(=O)sc3ccccc32)n1C	1	-0.47	-1	0.31	.	9	.	.	.
CCOc1ncccc1C(=O)OCc1ccc(C(=O)OC)o1	0.9	0.13	1	-0.031	8*	-5	16096*	1680	5020*
O=C(NCCCN1CCCC1=O)c1cc(=O)c2ccccc2o1	0.9	-0.2	0	1.4	1.4	1	.	.	.
Cc1nn(C)c(C)c1NC(=O)c1ccc(S(=O)(=O)N(C)C)cc1	1	-0.56	0	-0.72	0.4	.	.	.	.
Cc1ccc(NC(=O)CSc2nnc(-c3ccncc3)n2N)cc1C	0.8	0.86	.	0.73	0.89	.	.	.	.
Cc1nc(NCc2ccco2)c2oc3ccccc3c2n1	1	-1	.	-0.41	6*	.	11576*	.	2960*
CCOC(=O)C1CCN(C(=O)C2CCCCC2)CC1	1	-0.23	.	-0.076	-0.039	.	.	.	.
Cc1ccc(CNC(=O)CSc2ncccn2)cc1	0.9	-0.17	.	0.74	0.061	.	.	.	.
Cc1ccc2nc(NC(=O)c3ccc(Cn4cc(Cl)cn4)o3)sc2c1	.	1.5	-1	1.1	6.6*	7	5608	1540	2428
CCCC(=O)c1ccc(N2CCCCCC2)c(F)c1	0.9	0.11	-1	0.074	0.2	.	.	.	.
